Test results as given in ChEMBL document CHEMBL1124990, “Propenyl carboxamide derivatives as antagonists of platelet activating factor” (J Med Chem, 1990).

What was measured:
Assay type in all cases: functional
Cavia porcellus [1] = assay: Dose that caused significant inhibition of the platelet activating factor-induced bronchoconstriction in guinea pig after peroral administration; details: po, read-out: ID50 (the source's name)
Summary of the method: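 Male Hartley guinea pigs (400–600 g), urethane-anesthetized (2 g/kg ip), jugular cannula, propranolol pretreatment, succinylcholine paralysis and ventilation. Compound or vehicle given orally 2 h before iv PAF challenge (1 μg/kg). Tracheal pressure rise averaged over four control and four dosed animals, giving % inhibition.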

Cavia porcellus [2] = assay: In vivo inhibition of the platelet activating factor-induced bronchoconstriction after 6 hr at dose 50 mg/kg administered perorally in guinea pig; details: route oral
Summary of the method: (§1)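 Oral dosing of 50 mg/kg, either 2 h or 6 h before iv PAF challenge (1 μg/kg), in urethane-anesthetized male Hartley guinea pigs (400–600 g). Animals were propranolol-pretreated, paralysed with succinylcholine and ventilated. Tracheal pressure change averaged over four vehicle and four drug-treated animals and reported as % inhibition.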

Cavia porcellus [3] = assay: Dose that caused significant inhibition of the platelet activating factor-induced bronchoconstriction in guinea pig after intravenous administration; details: read-out: ID50 (the source's name)
Summary of the method: (§2)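 Male Hartley guinea pigs (400–600 g), urethane-anesthetized (2 g/kg ip), jugular cannula; propranolol given 5 min before PAF; succinylcholine (1.2 mg/kg iv) then ventilation at 40 breaths/min, 4.0 cm³ stroke. Drug or vehicle iv 1 min before PAF 1 μg/kg iv. Tracheal pressure change averaged over four control and four treated animals, expressed as % inhibition; screen at 1 mg/kg.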

Cavia porcellus [4] = assay: In vivo inhibition of the platelet activating factor-induced bronchoconstriction at dose 1.0 mg/kg administered intravenous in guinea pig; summary of the method: as §2
Cavia porcellus [5] = assay: In vivo inhibition of the platelet activating factor-induced bronchoconstriction after 2 hr at dose 50 mg/kg administered perorally in guinea pig; details: route oral; summary of the method: as §1

CCCCCc1c(/C=C/C(=O)N[C@@H](CC)CCCc2cccnc2)n(C)c2cc(OC)ccc12
ED50 (Cavia porcellus [1]): 3 mg/kg
inhibition in vivo at 50 mg/kg (Cavia porcellus [2]): 96%
ED50 (Cavia porcellus [3]): 0.07 mg/kg
inhibition in vivo at 1 mg/kg (Cavia porcellus [4]): 98%
inhibition in vivo at 50 mg/kg (Cavia porcellus [5]): 99%

CCCCCc1c(/C=C/C(=O)N[C@@H](C)CCCc2cccnc2)sc2cc(OC)ccc12
ED50 (Cavia porcellus [1]): 5.4 mg/kg
inhibition in vivo at 50 mg/kg (Cavia porcellus [2]): 97%
ED50 (Cavia porcellus [3]): 0.11 mg/kg
inhibition in vivo at 1 mg/kg (Cavia porcellus [4]): 98%
inhibition in vivo at 50 mg/kg (Cavia porcellus [5]): 97%

CCCCCC1=C(/C=C/C(=O)N[C@@H](C)CCCc2cccnc2)Cc2cc(OC)ccc21
ED50 (Cavia porcellus [3]): 0.05 mg/kg
inhibition in vivo at 1 mg/kg (Cavia porcellus [4]): 96%
inhibition in vivo at 50 mg/kg (Cavia porcellus [5]): 0%

CCCCc1c(/C=C/C(=O)N[C@@H](C)CCCc2cccnc2)cc(OC)c2ccc(OC)cc12
ED50 (Cavia porcellus [3]): 0.44 mg/kg
inhibition in vivo at 1 mg/kg (Cavia porcellus [4]): 80%
inhibition in vivo at 50 mg/kg (Cavia porcellus [5]): 16%

CCCCc1c(/C=C/C(=O)N[C@@H](C)CCCc2cccnc2)ccc2ccc(OC)cc12
inhibition in vivo at 1 mg/kg (Cavia porcellus [4]): 0%

CCCCC/C(=C\C=C\C(=O)N[C@@H](C)CCCc1cccnc1)c1ccc(OC)cc1
ED50 (Cavia porcellus [1]): 4.1 mg/kg
inhibition in vivo at 50 mg/kg (Cavia porcellus [2]): 71%
ED50 (Cavia porcellus [3]): 0.05 mg/kg
inhibition in vivo at 1 mg/kg (Cavia porcellus [4]): 99%
inhibition in vivo at 50 mg/kg (Cavia porcellus [5]): 100%

CCCCc1c(/C=C/C(=O)N[C@@H](C)CCCc2cccnc2)ccc2c(OC)cccc12
ED50 (Cavia porcellus [3]): 1 mg/kg
inhibition in vivo at 1 mg/kg (Cavia porcellus [4]): 50%
inhibition in vivo at 50 mg/kg (Cavia porcellus [5]): 4%

CCCCc1c(/C=C/C(=O)N[C@@H](C)CCCc2cccnc2)ccc2cc(OC)ccc12
ED50 (Cavia porcellus [1]): 4.2 mg/kg
inhibition in vivo at 50 mg/kg (Cavia porcellus [2]): 71%
ED50 (Cavia porcellus [3]): 0.45 mg/kg
inhibition in vivo at 1 mg/kg (Cavia porcellus [4]): 95%
inhibition in vivo at 50 mg/kg (Cavia porcellus [5]): 92%

CCCCc1c(/C=C/C(=O)N[C@@H](C)CCCc2cccnc2)cc(OC)c2ccccc12
ED50 (Cavia porcellus [1]): 2.8 mg/kg
inhibition in vivo at 50 mg/kg (Cavia porcellus [2]): 52%
ED50 (Cavia porcellus [3]): 0.11 mg/kg
inhibition in vivo at 1 mg/kg (Cavia porcellus [4]): 90%
inhibition in vivo at 50 mg/kg (Cavia porcellus [5]): 95%

CCCCC1=C(/C=C/C(=O)N[C@@H](C)CCCc2cccnc2)CCc2cc(OC)ccc21
ED50 (Cavia porcellus [1]): 50 mg/kg
ED50 (Cavia porcellus [3]): 0.46 mg/kg
inhibition in vivo at 1 mg/kg (Cavia porcellus [4]): 94%
inhibition in vivo at 50 mg/kg (Cavia porcellus [5]): 50%

CCCCCc1c(/C=C/C(=O)N[C@@H](C)CCCc2cccnc2)oc2cc(OC)ccc12
ED50 (Cavia porcellus [3]): 0.06 mg/kg
inhibition in vivo at 1 mg/kg (Cavia porcellus [4]): 89%
inhibition in vivo at 50 mg/kg (Cavia porcellus [5]): 0%

COc1ccc(-c2c(/C=C/C(=O)N[C@@H](C)CCCc3cccnc3)ccc3cc(OC)ccc23)cc1
ED50 (Cavia porcellus [1]): 12 mg/kg
inhibition in vivo at 50 mg/kg (Cavia porcellus [2]): 55%
ED50 (Cavia porcellus [3]): 0.18 mg/kg
inhibition in vivo at 1 mg/kg (Cavia porcellus [4]): 92%
inhibition in vivo at 50 mg/kg (Cavia porcellus [5]): 79%

COc1ccc(C2=C(/C=C/C(=O)N[C@@H](C)CCCc3cccnc3)CCc3cc(OC)ccc32)cc1
ED50 (Cavia porcellus [1]): 17 mg/kg
inhibition in vivo at 50 mg/kg (Cavia porcellus [2]): 1%
ED50 (Cavia porcellus [3]): 0.15 mg/kg
inhibition in vivo at 1 mg/kg (Cavia porcellus [4]): 95%
inhibition in vivo at 50 mg/kg (Cavia porcellus [5]): 75%
